# ChEMBL document CHEMBL3244381, “Tetramisole analogues as inhibitors of alkaline phosphatase, an enzyme involved in the resistance of neoplastic cells to 6-thiopurines” (J Med Chem, 1977)
# The source made the active and inactive calls. The calls are words filed in the database; no cut-off is given here.
# Biological target: T1, Alkaline phosphatase, tissue-nonspecific isozyme (Mus musculus) (UniProt P09242)
# T1 sequence (whole entry): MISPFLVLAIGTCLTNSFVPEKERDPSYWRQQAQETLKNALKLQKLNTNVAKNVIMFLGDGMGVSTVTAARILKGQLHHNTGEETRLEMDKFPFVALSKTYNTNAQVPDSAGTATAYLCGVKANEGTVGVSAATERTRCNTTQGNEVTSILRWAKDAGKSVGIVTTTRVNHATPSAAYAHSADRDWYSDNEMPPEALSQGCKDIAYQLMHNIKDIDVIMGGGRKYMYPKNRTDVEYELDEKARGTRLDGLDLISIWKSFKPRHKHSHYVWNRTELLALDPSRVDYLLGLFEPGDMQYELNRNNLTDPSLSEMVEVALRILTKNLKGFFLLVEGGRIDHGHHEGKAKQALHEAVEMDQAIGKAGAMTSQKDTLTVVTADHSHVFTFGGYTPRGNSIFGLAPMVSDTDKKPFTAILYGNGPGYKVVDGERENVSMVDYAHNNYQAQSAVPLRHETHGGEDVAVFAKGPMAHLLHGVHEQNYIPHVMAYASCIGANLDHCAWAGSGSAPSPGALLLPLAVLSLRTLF
# Assay: Inhibition of alkaline phosphatase in mouse Sarcoma 180/TG cells up to 5 x 10^-4 M
# Assay type: cell-based
# Conditions: not given
# Procedure, shortened: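 Particulate-bound alkaline phosphatase, partially purified from Sarcoma 180/TG ascites cells (4360 units/mL), exposed to oxalate salts at concentrations up to at least 5 x 10^-4 M and checked for significant inhibition.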
row,Compound,inhibition
1,CSc1nc(-c2ccccc2)c[nH]1,inactive
2,CSc1nc(-c2ccccc2)cn1CCO,inactive
3,Cc1cccc(C(=O)CN2CCSC2=N)c1,inactive
4,N=C1SCCN1CC(=O)c1ccc2ccccc2c1,inactive
5,CC(=O)/N=C1\SCCN1CC(O)c1ccc2ccccc2c1 (racemic),inactive
6,CC(=O)/N=C1\SCCN1CC(O)c1cccc(C)c1 (racemic),inactive

# Next, values leading:
row,inhibition,Compound
1,inactive,CC(=O)/N=C1\SCCN1CC(=O)c1ccc2ccccc2c1
2,inactive,CC(=O)/N=C1\SCCN1CC(=O)c1cccc(C)c1
3,inactive,CC(=O)/N=c1\sccn1CC(=O)c1ccc(Br)cc1
4,inactive,CC(=O)/N=c1\sccn1CC(=O)c1ccc(C)c(C)c1
5,inactive,CC(=O)/N=c1\sccn1CC(=O)c1ccc(C)cc1
6,inactive,CC(=O)/N=c1\sccn1CC(=O)c1ccc([N+](=O)[O-])cc1
7,inactive,CC(=O)/N=c1\sccn1CC(=O)c1ccc2ccccc2c1
8,inactive,Cc1ccc(C(=O)Cn2ccsc2=N)cc1
9,inactive,N=c1sccn1CC(=O)c1ccc(Br)cc1
10,inactive,N=c1sccn1CC(=O)c1ccc([N+](=O)[O-])cc1
11,inactive,N=c1sccn1CC(=O)c1ccc2ccccc2c1
12,inactive,CC(=O)/N=c1\sccn1CC(O)c1ccc(Br)cc1 (racemic)
13,inactive,CC(=O)/N=c1\sccn1CC(O)c1ccc(C)c(C)c1 (racemic)
14,inactive,CC(=O)/N=c1\sccn1CC(O)c1ccc(C)cc1 (racemic)
15,inactive,CC(=O)/N=c1\sccn1CC(O)c1ccc([N+](=O)[O-])cc1 (racemic)
16,inactive,CC(=O)/N=c1\sccn1CC(O)c1ccc2ccccc2c1 (racemic)

# Biological target: T2, Alkaline phosphatase, tissue-nonspecific isozyme (Mus musculus, UniProt P09242)
# T2 sequence (P09242 whole entry): T1 sequence (whole entry)
# Assay: Inhibition of alkaline phosphatase in mouse Sarcoma 180/TG cells
# Assay type: cell-based
# Conditions: read-out: I50
# Procedure, shortened: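 Partially purified particulate-bound alkaline phosphatase from Sarcoma 180/TG ascites cells (4360 units/mL); compounds tested as oxalate salts; IC50 taken as the concentration cutting observed enzyme activity by 50%.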
row,IC50 [µM],Compound
1,1.8,Brc1ccc([C@H]2CN3CCSC3=N2)cc1.O=C(O)C(=O)O
2,45,C1=CN2CC(c3ccccc3)N=C2S1 (racemic)
3,1.3,Brc1ccc(C2CN3C=CSC3=N2)cc1 (racemic)
4,8.3,O=[N+]([O-])c1ccc(C2CN3C=CSC3=N2)cc1 (racemic)
5,11,Cc1ccc(C2CN3C=CSC3=N2)cc1C (racemic)
6,6.6,Cc1ccc(C2CN3C=CSC3=N2)cc1 (racemic)
7,2,Brc1cccc(C2CN3C=CSC3=N2)c1 (racemic)
8,1,C1=CN2CC(c3ccc4ccccc4c3)N=C2S1 (racemic)
9,50,C1=CN2CC(c3cccs3)N=C2S1 (racemic)
10,38,c1ccc(C2CN3CCSC3=N2)cc1 (racemic)
11,2.6,Brc1ccc(C2CN3CCSC3=N2)cc1 (racemic)
12,4.5,Clc1ccc(C2CN3CCSC3=N2)cc1 (racemic)
13,16,Fc1ccc(C2CN3CCSC3=N2)cc1 (racemic)
14,8.1,Cc1ccc(C2CN3CCSC3=N2)cc1 (racemic)
15,40,Cc1cccc(C2CN3CCSC3=N2)c1 (racemic)
16,38,O=[N+]([O-])c1cccc(C2CN3CCSC3=N2)c1 (racemic)
17,9,c1ccc2cc(C3CN4CCSC4=N3)ccc2c1 (racemic)

# System: not listed separately
# Assay: Ratio of growth inhibition of mouse Sarcoma 180/TG cells in presence of […] to growth inhibition of mouse Sarcoma 180/TG cells in absence of […] at 100 uM after 96 hrs
# Assay type: functional
# Conditions: not given
# Procedure, shortened: (§1)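 Log-phase Sarcoma 180/TG cells were seeded at 10^4 cells/mL in Fischer's medium with 10% horse serum at 37 °C. They were given the oxalate salt with or without 6-thioguanine (10^-6 M) for 96 h, and cell number/mL was counted. Ratio = cell count with 6-thioguanine / count without × 100.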
row,Compound,Ratio
1,Brc1ccc([C@H]2CN3CCSC3=N2)cc1.O=C(O)C(=O)O,49

# System: not listed separately
# Assay: Ratio of growth inhibition of mouse Sarcoma 180/TG cells in presence of […] to growth inhibition of mouse Sarcoma 180/TG cells in absence of […] at 10 uM after 96 hrs
# Assay type: functional
# Conditions: not given
# Procedure, shortened: as §1
row,Compound,Ratio
1,Brc1ccc([C@H]2CN3CCSC3=N2)cc1.O=C(O)C(=O)O,69

# System: not listed separately
# Assay: Ratio of growth inhibition of mouse Sarcoma 180/TG cells in presence of […] to growth inhibition of mouse Sarcoma 180/TG cells in absence of […] at 50 uM after 96 hrs
# Assay type: functional
# Conditions: not given
# Procedure, shortened: as §1
row,Compound,Ratio
1,Brc1ccc([C@H]2CN3CCSC3=N2)cc1.O=C(O)C(=O)O,66
